Laboratory results taken from ChEMBL document CHEMBL6177914, “Human microbiome derived synthetic antimicrobial peptides with activity against Gram-negative, Gram-positive, and antibiotic resistant bacteria” (RSC Med Chem, 2025).
≈ marks a conversion by molar mass, not a printed value. Calls of active or inactive are those of the source. No cut-off for these calls is given here. Square brackets hold non-standard residues; d marks the D form. Peptide text beside a SMILES is read from it.

Columns and labels:
[1] = Retention time of compound by RP-HPLC analysis; assay type: physicochemical
Procedure, shortened: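 Analytical reversed-phase HPLC.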

Staphylococcus aureus [2] = experiment: Bactericidal activity against methicillin resistant Staphylococcus aureus BAA 2313 assessed as inhibition of bacterial growth at MIC concentration incubated for 48 hrs by broth microdilution assay; assay type: functional, organism-based
Procedure, shortened: (§1)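 Plates were incubated 48 h at 37 °C and examined for colonies. A fidaxomicin-treated culture at 1 µM served as the control.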

Staphylococcus aureus [3] = experiment: Antibacterial activity against Staphylococcus aureus ATCC 25923 assessed as reduction in colony forming units at MIC concentration measured after 2 hrs by time-kill kinetic analysis; assay type: functional
Procedure, shortened: (§2)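 Samples (5 µL) taken at 0, 1, 2, 4, 6, 12, 18 and 24 h, tenfold diluted in 0.85% NaCl, and plated on TSA overnight at 37 °C for CFU counts. Two independent duplicates.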

Enterococcus faecium [4] = experiment: Antibacterial activity against vancomycin resistant Enterococcus faecium BAA 2317 assessed as inhibition of bacterial growth incubated for 24 hrs by absorbance based microplate reader analysis; assay type: functional; conditions: read-out: MIC100
Procedure, shortened: (§3)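 Broth microdilution. A single colony was grown 24 h in its recommended broth, then diluted 1:10 000 in the same medium. Peptide serial dilutions were added from DMSO stock at 4 µL per 196 µL inoculated medium. Plates were incubated aerobically or anaerobically as each pathogen requires, at 37 °C for 24 h, and OD600 was read. MIC was the lowest concentration giving 100% growth inhibition. Duplicate wells; assay repeated five times independently.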

Listeria monocytogenes [5] = experiment: Bactericidal activity against Listeria monocytogenes ATCC 15313 assessed as inhibition of bacterial growth at MIC concentration incubated for 48 hrs by broth microdilution assay; assay type: functional, organism-based
Procedure, shortened: (§4)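 From broth-microdilution wells showing no growth, 10 µL was spotted onto agar and incubated 48 h at 37 °C. Plates were inspected for colonies. Fidaxomicin at 1 µM served as control.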

Staphylococcus aureus [6] = experiment: Induction of morphological changes in Staphylococcus aureus ATCC 25923 assessed as leakage of intracellular content at MIC concentration by transmission electron microscopic analysis; assay type: functional, organism-based
Procedure, shortened: (§5)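 Cells were pelleted at 4 °C, washed in 0.1 M PBS pH 7.2, and fixed overnight (4% formaldehyde, 1.25% glutaraldehyde, ruthenium red). Post-fixed in 1% OsO4, dehydrated through ethanol, embedded in epoxy resin and imaged by TEM.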

Clostridioides difficile = experiment: Bactericidal activity against Clostridium difficile ATCC 43602 assessed as inhibition of bacterial growth at MIC concentration incubated for 48 hrs by broth microdilution assay; assay type: functional, organism-based; procedure, shortened: as §4
Escherichia coli [7] = experiment: Bactericidal activity against Escherichia coli ATCC 33694 assessed as inhibition of bacterial growth at MIC concentration incubated for 48 hrs by broth microdilution assay; assay type: functional, organism-based; procedure, shortened: as §4
Pseudomonas aeruginosa [8] = experiment: Bactericidal activity against Pseudomonas aeruginosa BAA 1744 assessed as inhibition of bacterial growth at MIC concentration incubated for 48 hrs by broth microdilution assay; assay type: functional, organism-based; procedure, shortened: as §4
Staphylococcus aureus [9] = experiment: Bactericidal activity against Staphylococcus aureus ATCC 25923 assessed as inhibition of bacterial growth at MIC concentration incubated for 48 hrs by broth microdilution assay; assay type: functional, organism-based; procedure, shortened: as §4
Salmonella enterica [10] = experiment: Bactericidal activity against Salmonella enterica ATCC 13314 assessed as inhibition of bacterial growth at MIC concentration incubated for 48 hrs by broth microdilution assay; assay type: functional, organism-based; procedure, shortened: as §4
Salmonella enterica [11] = experiment: Antibacterial activity against Salmonella enterica ATCC 13314 assessed as inhibition of bacterial growth incubated for 24 hrs by absorbance based microplate reader analysis; assay type: functional
Procedure, shortened: (§6)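 Broth microdilution. An overnight single-colony culture in recommended broth was diluted 1:10 000, and peptide serial dilutions in DMSO were added (4 µL into 196 µL). Plates incubated 24 h at 37 °C, aerobic or anaerobic as required, then OD600 read. Inhibition was calculated against pathogen-only and blank wells.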

Staphylococcus aureus [12] = experiment: Induction of morphological changes in Staphylococcus aureus ATCC 25923 assessed as appearance of detached fragments at MIC concentration by transmission electron microscopic analysis; assay type: functional, organism-based; procedure, shortened: as §5
Staphylococcus aureus [13] = experiment: Antibacterial activity against Staphylococcus aureus ATCC 25923 assessed as reduction in surviving bacteria at MIC concentration measured within 6 hrs by time-kill kinetic analysis; assay type: functional; procedure, shortened: as §2
Staphylococcus aureus [14] = experiment: Induction of morphological changes in Staphylococcus aureus ATCC 25923 assessed as extracellular protrusions by measuring fragments of lysed cell wall at MIC concentration by transmission electron microscopic analysis; assay type: functional, organism-based; procedure, shortened: as §5
Staphylococcus aureus [15] = experiment: Antibacterial activity against Staphylococcus aureus ATCC 25923 assessed as reduction in bacterial growth at MIC concentration measured after 24 hrs by time-kill kinetic analysis; assay type: functional, organism-based; procedure, shortened: as §2
Enterococcus faecium [16] = experiment: Bactericidal activity against vancomycin resistant Enterococcus faecium BAA 2317 assessed as inhibition of bacterial growth at MIC concentration incubated for 48 hrs by broth microdilution assay; assay type: functional, organism-based; procedure, shortened: as §1
Staphylococcus aureus [17] = experiment: Induction of morphological changes in Staphylococcus aureus ATCC 25923 assessed as cell damage at MIC concentration by transmission electron microscopic analysis; assay type: functional, organism-based; procedure, shortened: as §5
Pseudomonas aeruginosa [18] = experiment: Antibacterial activity against Pseudomonas aeruginosa BAA 1744 assessed as inhibition of bacterial growth incubated for 24 hrs by absorbance based microplate reader analysis; assay type: functional; procedure, shortened: as §6
Staphylococcus aureus [19] = experiment: Antibacterial activity against Staphylococcus aureus ATCC 25923 assessed as reduction in surviving bacteria at MIC concentration measured after 12 hrs by time-kill kinetic analysis; assay type: functional; procedure, shortened: as §2
Escherichia coli [20] = experiment: Antibacterial activity against Escherichia coli ATCC 33694 assessed as inhibition of bacterial growth incubated for 24 hrs by absorbance based microplate reader analysis; assay type: functional; conditions: read-out: MIC100; procedure, shortened: as §6
Caco-2 = experiment: Anti-inflammatory activity in human Caco-2 cells infected with Clostridium difficile ATCC 43602 assessed as reduction in IL-1beta level at MIC concentration by ELISA relative to control; assay type: functional; set-up: scale not given: the % may be the effect or the level left
Procedure, shortened: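 Caco-2 cells grown in DMEM + 10% FBS, 37 °C, 5% CO2, to 90% confluence, then seeded 30 000 cells/well and held 24 h. C. difficile was grown overnight anaerobically in meat broth, washed in PBS, and 1 µL of 0.5 OD600 culture added per 300 µL medium. […] Cytokine in supernatant measured by ELISA; three independent replicates.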

Listeria monocytogenes [21] = experiment: Antibacterial activity against Listeria monocytogenes ATCC 15313 assessed as inhibition of bacterial growth incubated for 24 hrs by absorbance based microplate reader analysis; assay type: functional; conditions: read-out: MIC100
Procedure, shortened: as §3, with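 “read.” for “read. MIC was the lowest concentration giving 100% growth inhibition.”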

Row | SMILES | Activity (Staphylococcus aureus [2]) | Activity (Staphylococcus aureus [3]) [log10CFU/ml] | Activity (Listeria monocytogenes [5]) | Activity (Clostridioides difficile) | Activity (Escherichia coli [7]) | Activity (Pseudomonas aeruginosa [8]) | Activity (Staphylococcus aureus [9]) | Activity (Salmonella enterica [10]) | Activity (Salmonella enterica [11]) | Activity (Staphylococcus aureus [15]) | Activity (Enterococcus faecium [16]) | other results
1 | CC[C@H](C)[C@@H]1NC(=O)CNC(=O)CNC(=O)[C@H](CO)NC(=O)[C@H]([C@@H](C)CC)NC(=O)[C@H](CCCCN)NC(=O)[C@H](CO)NC(=O)[C@H](CC(C)C)NC(=O)[C@@H](C(C)C)NC(=O)[C@@H]2CCCN2C(=O)[C@H]([C@@H](C)CC)NC(=O)[C@H](C(C)C)NC(=O)[C@H](CC(C)C)NC(=O)[C@@H]2CCCN2C(=O)CNC1=O (cyclo(LSKISGGIGPLVIP[dV])) | Active | 3 | Active | Active | Active | Active | Active | Active | inactive | Active | Active | Retention_time [1]: 17.76 min; MIC (Enterococcus faecium [4]): 1.5 µM (≈ 2.15 µg/mL); Activity (Staphylococcus aureus [6]): Active; Activity (Staphylococcus aureus [12]): Active; Activity (Staphylococcus aureus [13]): 5 log10CFU/ml; Activity (Staphylococcus aureus [14]): Active; Activity (Staphylococcus aureus [17]): Active
2 | CC[C@H](C)[C@H](NC(=O)CNC(=O)CNC(=O)[C@H](CO)NC(=O)[C@@H](NC(=O)[C@H](CCCCN)NC(=O)[C@H](CO)NC(=O)[C@H](CC(C)C)NC(=O)[C@H](CCC(=O)O)NC(=O)[C@@H](NC(=O)[C@H](CCC(=O)O)NC(=O)[C@H](CC(N)=O)NC(=O)[C@H](CC(C)C)NC(=O)[C@H](CCCCN)NC(=O)[C@H](CC(N)=O)NC(=O)[C@@H](N)CCSC)C(C)C)[C@@H](C)CC)C(=O)NCC(=O)N1CCC[C@H]1C(=O)N[C@@H](CC(C)C)C(=O)N[C@H](C(=O)N[C@H](C(=O)N1CCC[C@H]1C(=O)N[C@H](C(=O)N[C@@H](C)C(=O)N[C@@H](C)C(=O)N[C@H](C(=O)N[C@@H](CC(C)C)C(=O)NCC(=O)N[C@@H](Cc1ccccc1)C(=O)N[C@@H](CC(C)C)C(=O)N[C@@H](C)C(=O)N[C@H](C(=O)N[C@@H](CC(=O)O)C(=O)N[C@@H](C)C(=O)N[C@@H](Cc1c[nH]c2ccccc12)C(=O)N[C@@H](CC(N)=O)C(=O)N[C@@H](Cc1cnc[nH]1)C(=O)N[C@@H](C)C(=O)N[C@@H](CC(=O)O)C(=O)N[C@@H](CCC(=O)O)C(=O)N[C@@H](CC(C)C)C(=O)N[C@H](C(=O)N[C@@H](C)C(=O)NCC(=O)N[C@H](C(=O)N[C@@H](CCCCN)C(=O)N[C@@H](CCC(N)=O)C(=O)NCC(=O)N[C@@H](Cc1c[nH]c2ccccc12)C(=O)N[C@@H](CCC(=O)O)C(=O)N[C@@H](CCCNC(=N)N)C(=O)N[C@@H](CO)C(=O)O)C(C)C)C(C)C)[C@H](C)O)[C@@H](C)CC)C(C)C)[C@@H](C)CC)C(C)C | Active | 2 | Active | Active | Active | Active | Active | Active | inactive | Active | Active | Activity (Pseudomonas aeruginosa [18]): inactive; Activity (Staphylococcus aureus [19]): 5 log10CFU/ml; MIC (Escherichia coli [20]): 7.5 µM (≈ 41.4 µg/mL); Activity (Caco-2): 91%; MIC (Listeria monocytogenes [21]): 1.2 µM (≈ 6.62 µg/mL)
